PG9 Ab binder: binders of HIV-1 gp120 antibody PG9, primary screen, biochemical, TR-FRET. HIV-1 gp120 / PG9 antibody interaction. TR-FRET gp120-PG9 antibody binding. inhibition, % at 6.7 µM. 360,000 tested, 0.43% active; in the data active means inhibition above about 8.5%
NR1D1 modulator: modulators of Rev-erb alpha DNA binding, primary screen, biochemical, FITC-DNA, fluorescence polarization, uHTS | Rev-erbα–FITC-DNA binding, 90 min | activity, % at 10 µM | 370,000 tested, 0.79% active | AID 1259318, 2017;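 active means activity above about 14%, limit read from the data; passing the limit was not always enough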;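 further: 0% = DMSO wells with 35 nM protein and 100% = DMSO wells with 750 nM protein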
Target sequence (P20393 whole entry, looked up): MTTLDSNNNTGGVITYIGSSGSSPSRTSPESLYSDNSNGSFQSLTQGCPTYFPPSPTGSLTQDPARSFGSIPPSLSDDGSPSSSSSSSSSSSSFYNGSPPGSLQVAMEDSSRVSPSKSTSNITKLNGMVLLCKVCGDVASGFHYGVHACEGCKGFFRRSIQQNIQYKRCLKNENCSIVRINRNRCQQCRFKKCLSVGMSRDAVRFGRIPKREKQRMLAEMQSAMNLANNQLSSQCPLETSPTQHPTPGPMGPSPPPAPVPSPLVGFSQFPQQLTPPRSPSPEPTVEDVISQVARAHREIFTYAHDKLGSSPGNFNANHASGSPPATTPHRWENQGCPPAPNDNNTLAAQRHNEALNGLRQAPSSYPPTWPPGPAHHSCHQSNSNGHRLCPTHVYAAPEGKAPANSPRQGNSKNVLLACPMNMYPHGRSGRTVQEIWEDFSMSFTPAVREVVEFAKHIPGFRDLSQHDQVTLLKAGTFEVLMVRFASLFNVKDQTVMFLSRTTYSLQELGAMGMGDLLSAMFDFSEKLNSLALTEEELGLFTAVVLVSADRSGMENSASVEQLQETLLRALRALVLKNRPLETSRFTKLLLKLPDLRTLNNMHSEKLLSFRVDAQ
NR2E3 ag-1: NR2E3 agonists in two-hybrid cells, primary screen, cell-based, luminescence, CHO-S, Gal4-NCOR/VP16-NR2E3 | 360,000 tested, 0.35% active | AID 602229, 2012 | luciferase | inhibition of corepressor binding, % at 3.98 µM;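 active means inhibition above the mean of all tested compounds plus 3 SD, cut at about 70% in these data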;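 further: 0% = DMSO with NR2E3 transfected cells and 100% = cells lacking NR2E3 construct; higher means lower luciferase signal from less NR2E3 corepressor binding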
NR2E3 ag-2: inhibitors of NR2E3-RetCOR corepressor binding, primary screen, NR2E3 agonist project, biochemical, TR-FRET, GST-NR2E3, biotin-RetCOR. 320,000 tested, 0.12% active. inhibition of corepressor binding, % at 4.78 µM. 1536-well. Photoreceptor-specific nuclear receptor (Homo sapiens), Q9Y5X4. AID 2300, 2010;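 active means percent inhibition above the cutoff of mean plus 3 SD of all tested compounds, set per screening campaign, cut at about 20% in these data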;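 further: 0% = DMSO wells and 100% = biotin wells as full block of FRET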
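System: GST-tagged NR2E3 plus biotinylated RetCOR corepressor; Buffer or medium: pH 7.5 Tris-based buffer; Probe or stimulus: RetCOR corepressor, biotinylated, 7 nM; Doses: compound at 4.8 µM, single dose; Schedule: 5 h incubation at 4 °C; Technique: time-resolved FRET; Evaluation: percent inhibition of TR-FRET ratio; Replication: one well per compound, singlicate testing.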
NR1D1 mod conf: modulators of Rev-erb alpha DNA binding, confirmation, biochemical, FITC-DNA, fluorescence polarization, single point. 90 min. activation, % at 25 µM. 3,000 tested, 61% active. AID 1259319, 2017. shares compounds with NR1D1 modulator;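 active means activation at or above a set limit, or at least 3 SD above the negative control mean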;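 further: 0% = 35 nM protein with DMSO and 100% = 750 nM protein high control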
RORg counter: modulation of RORgamma DNA binding, dose response, counter-screen for Rev-erb alpha modulator project, biochemical, fluorescence polarization, FITC-DNA | shares compounds with NR1D1 modulator | purified RORgamma protein-FITC-DNA binding | IC50, µM | 910 tested, 8% active | AID 1259320, 2017;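 active means Compounds whose fitted half-maximal concentration for disrupting protein-DNA binding is below 10 micromolar; the record names Rev-erb in its text, so the target is in doubt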
An asterisk follows results filed as active. The list is not random: actives were taken first. Their share in the collection is about 1.4%.

FC(F)(F)c1cc(-c2ccccc2)nc2nc(N3CCOCC3)sc12 was read as PG9 Ab binder 1.1, NR1D1 modulator 24.5*, NR2E3 ag-1 -6.4, NR2E3 ag-2 3.5 and NR1D1 mod conf 8.5.
Screening CCOC(=O)N1CCN(S(=O)(=O)c2ccc(C(=O)Nc3nc4ccc(F)cc4s3)cc2)CC1 returned PG9 Ab binder -0.4, NR2E3 ag-1 -10.0 and NR2E3 ag-2 -1.1.
COc1cccc2c1C(=O)c1c(O)c3c(c(O)c1C2=O)C[C@@](O)(C(=O)CO)C[C@@H]3OC1C[C@H](N)[C@H](O)[C@H](C)O1 (stereo partly drawn) was read as NR1D1 modulator 1.6.
Cn1nnnc1SCc1cccc2ccccc12 was read as PG9 Ab binder -0.6, NR1D1 modulator 4.8, NR2E3 ag-1 -35.5 and NR2E3 ag-2 0.2.
For COc1cc(S(=O)(=O)n2cnc(C)c2)ccc1Br the results were PG9 Ab binder -0.9, NR1D1 modulator -2.4, NR2E3 ag-1 9.6 and NR2E3 ag-2 3.8.
Clc1ccc2c(SCC3CO3)c3ccccc3nc2c1 (stereo not drawn) was read as PG9 Ab binder 0.3, NR1D1 modulator -21.3 and NR2E3 ag-1 -24.9.
Screening COCC1CCN(C(=O)c2cc(COc3ccc(-n4cncn4)cc3)on2)CC1 returned PG9 Ab binder -0.3, NR1D1 modulator 3.5, NR2E3 ag-1 15.9 and NR2E3 ag-2 2.5.
Screening CC1(C(=O)Nc2ccc3c(c2)OCCO3)CCN1C(=O)c1cccc(F)c1 (stereo not drawn) returned PG9 Ab binder -0.1, NR1D1 modulator -3.1 and NR2E3 ag-1 -36.1.
Screening Cc1cccc(C)c1OC(=O)CSc1nnc(-c2ccccc2O)o1 returned PG9 Ab binder 5.5, NR1D1 modulator 28.8*, NR2E3 ag-1 16.1, NR2E3 ag-2 3.8 and NR1D1 mod conf 26.4*.
`Cc1ccsc1C(=O)NNC(=O)c1cccc(S(=O)(=O)N2CCCC2)c1` gave PG9 Ab binder 1.9, NR1D1 modulator 18.0*, NR2E3 ag-1 -9.9, NR2E3 ag-2 3.1 and NR1D1 mod conf -4.7.
Screening CC(C(=O)N1CCc2ccccc21)N1CCN(S(=O)(=O)c2ccc(C(F)(F)F)cc2)CC1 (stereo not drawn) returned PG9 Ab binder 0.0, NR1D1 modulator 16.6*, NR2E3 ag-1 -7.6, NR2E3 ag-2 0.3 and NR1D1 mod conf -2.7.
Screening O=c1[nH]c(=O)n(C2OC(CO)C(O)C2O)c2c1CCCC2 (stereo not drawn) returned PG9 Ab binder 0.5, NR1D1 modulator 0.2 and NR2E3 ag-1 3.5.
`COC(=O)/C(C#N)=C/c1c(N2CCN(c3ccc(OC)cc3)CC2)nc2c(C)cccn2c1=O` gave PG9 Ab binder -1.4, NR1D1 modulator 32.9*, NR2E3 ag-1 -8.0, NR2E3 ag-2 -3.5 and NR1D1 mod conf 0.8.
For CCOC(=O)/C(C#N)=C1\Nc2ccccc2N=C1N(CC(C)C)CC(C)C the results were PG9 Ab binder -0.6, NR1D1 modulator 4.3, NR2E3 ag-1 41.2 and NR2E3 ag-2 -1.1.
Cc1c(C2N3CC4(C)CN2CC(C)(C3)C4=O)c2ccccc2n1C (stereo not drawn) was read as PG9 Ab binder -0.3, NR1D1 modulator 41.8*, NR2E3 ag-1 -3.3, NR2E3 ag-2 3.1, NR1D1 mod conf 68.6* and RORg counter >40.
For Cn1cncc1C#Cc1ccc2cc(C3(O)CCCCC3)oc(=O)c2c1 the results were PG9 Ab binder 0.6, NR1D1 modulator 70.3*, NR2E3 ag-1 4.8, NR2E3 ag-2 -0.7, NR1D1 mod conf 43.3* and RORg counter >40.
For N#Cc1ccc(-c2cccnc2)nc1SCc1ccc(Cl)cc1Cl the results were PG9 Ab binder -2.3, NR1D1 modulator 19.6*, NR2E3 ag-1 3.4, NR2E3 ag-2 -3.0 and NR1D1 mod conf 6.0.
O=C(CSc1nc2ccccc2nc1N1CCCC1)N1CCN(C(c2ccccc2)c2ccccc2)CC1 was read as NR1D1 modulator -7.7.
`COc1ccc(CCNc2nc3ccccc3n3nnnc23)cc1OC` gave PG9 Ab binder -0.3, NR1D1 modulator 30.3*, NR2E3 ag-1 -88.2, NR2E3 ag-2 0.3 and NR1D1 mod conf 22.2*.
`CCOC1=C2CN(S(=O)(=O)c3ccc(C)cc3)[C@@H](c3ccccc3)C[C@H]2[C@H]2C(=O)N(c3ccccc3)C(=O)[C@H]2C1` gave PG9 Ab binder -0.4, NR1D1 modulator 3.7 and NR2E3 ag-1 -12.2.
CC(=O)Nc1ccc(S(=O)(=O)N2C(=O)c3cccc4cccc2c34)cc1 was read as PG9 Ab binder -2.3, NR1D1 modulator 32.6*, NR2E3 ag-2 -0.4 and NR1D1 mod conf 3.1.
Screening COc1cc(CCC(=O)OCC(=O)NCc2ccccc2)cc(OC)c1OC returned PG9 Ab binder 1.0, NR2E3 ag-1 11.9 and NR2E3 ag-2 -3.6.
CC(C)C[C@H]1COc2cccc(F)c2S(=O)(=O)N1Cc1cn(Cc2ccco2)nn1 was read as NR1D1 modulator 3.2.
For O=C(O)CSc1ccc2ccccc2n1 the results were PG9 Ab binder 3.7, NR1D1 modulator 0.5, NR2E3 ag-1 -38.5 and NR2E3 ag-2 5.7.
CC1CC(C)CN(c2oc(-c3ccccc3Cl)nc2C#N)C1 (stereo not drawn) was read as PG9 Ab binder -0.7, NR1D1 modulator 17.7*, NR2E3 ag-1 -17.9, NR2E3 ag-2 -2.5 and NR1D1 mod conf -13.6.
For CC1C(=O)C(C)C(c2cc(Br)ccc2O)NC1c1cc(Br)ccc1O (stereo not drawn) the results were PG9 Ab binder -2.9, NR1D1 modulator 1.0 and NR2E3 ag-1 -15.5.
Screening CC1(C)Cc2c(sc3c2c(N)nc(=S)n3Cc2ccc(Br)cc2)CO1 returned PG9 Ab binder -2.0, NR1D1 modulator 135.4*, NR2E3 ag-1 0.6, NR2E3 ag-2 1.1, NR1D1 mod conf 94.9* and RORg counter >40.
Screening CCN(CC)C(=O)CSc1nc(C)cc(-c2cccs2)c1C#N returned PG9 Ab binder 0.4, NR1D1 modulator 77.8*, NR2E3 ag-1 -20.4, NR2E3 ag-2 3.2, NR1D1 mod conf 50.6* and RORg counter >40.
Screening O=C(NC1CCCC1)C(C1CC1)n1c(C2CC2)nc2ccccc21 (stereo not drawn) returned PG9 Ab binder -1.7 and NR1D1 modulator -4.0.
For Cc1cc(=O)oc2cc(OCC3CC(c4ccc(Br)cc4)=NO3)ccc12 (stereo not drawn) the results were PG9 Ab binder 1.1, NR1D1 modulator 55.2*, NR2E3 ag-1 -12.3, NR2E3 ag-2 0.8, NR1D1 mod conf 46.4* and RORg counter 2.11*.
